Five compounds from ChEMBL document CHEMBL2424622, “Development of amino-pyrimidine inhibitors of c-Jun N-terminal kinase (JNK): kinase profiling guided optimization of a 1,2,3-benzotriazole lead” (Bioorg Med Chem Lett, 2013) can be followed below.

Experiment [1] has as its target T1, Dual specificity mitogen-activated protein kinase kinase 6 (Homo sapiens) (UniProt P52564).
T1 sequence (whole entry): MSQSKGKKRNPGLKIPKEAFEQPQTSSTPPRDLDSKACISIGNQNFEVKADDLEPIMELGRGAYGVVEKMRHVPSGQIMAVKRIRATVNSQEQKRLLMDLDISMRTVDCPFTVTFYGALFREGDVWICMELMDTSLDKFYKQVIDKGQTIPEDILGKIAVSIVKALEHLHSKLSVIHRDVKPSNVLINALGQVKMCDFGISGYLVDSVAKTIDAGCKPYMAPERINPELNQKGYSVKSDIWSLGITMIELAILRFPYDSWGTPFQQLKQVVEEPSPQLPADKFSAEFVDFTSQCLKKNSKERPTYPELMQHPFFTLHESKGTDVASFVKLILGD
The experiment in a line: Competitive binding affinity to MEK6 (unknown origin) at 10 uM in presence of ATP relative to control.

Experiment [2] deals with LIM domain kinase 2 (Homo sapiens, UniProt P53671). Nature of the experiment: Competitive binding affinity to LIMK2 (unknown origin) at 10 uM in presence of ATP relative to control. The essentials:
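In vitro ATP-site competition binding assay, part of profiling against a diverse panel of 128 kinases. Each compound was tested at a single concentration of 10 µM. Kinome selectivity was summarized as S15 selectivity scores.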

Experiment [3] has as its target Serine/threonine-protein kinase MRCK gamma (Homo sapiens) (UniProt Q6DT37). The experiment in a line: Competitive binding affinity to DMPK2 (unknown origin) at 10 uM in presence of ATP relative to control.
Experiment [4] has as its target Bone morphogenetic protein receptor type-1A (Homo sapiens) (UniProt P36894). The experiment in a line: Competitive binding affinity to BMPR1A (unknown origin) at 10 uM in presence of ATP relative to control.
Experiment [5] deals with T2, Activin receptor type-1B (Homo sapiens) (UniProt P36896).
T2 sequence (whole entry): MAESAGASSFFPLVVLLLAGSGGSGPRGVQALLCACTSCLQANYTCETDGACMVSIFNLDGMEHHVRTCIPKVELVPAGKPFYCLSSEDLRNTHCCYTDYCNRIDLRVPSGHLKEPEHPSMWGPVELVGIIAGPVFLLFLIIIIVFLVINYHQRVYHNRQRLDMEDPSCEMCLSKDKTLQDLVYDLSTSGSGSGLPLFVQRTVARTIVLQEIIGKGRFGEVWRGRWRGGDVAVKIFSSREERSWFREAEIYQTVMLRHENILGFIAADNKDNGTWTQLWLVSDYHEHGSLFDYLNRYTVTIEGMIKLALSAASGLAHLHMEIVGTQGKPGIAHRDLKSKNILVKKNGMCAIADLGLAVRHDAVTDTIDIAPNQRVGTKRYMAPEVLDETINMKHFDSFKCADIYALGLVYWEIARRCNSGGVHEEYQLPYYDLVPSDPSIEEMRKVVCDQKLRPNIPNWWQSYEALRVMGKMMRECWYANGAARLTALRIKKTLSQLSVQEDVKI
Nature of the experiment: Competitive binding affinity to ACVR1B (unknown origin) at 10 uM in presence of ATP relative to control.

In experiment [6] the target is T3, Serine/threonine-protein kinase TNNI3K (Homo sapiens) (UniProt Q59H18).
T3 sequence (whole entry): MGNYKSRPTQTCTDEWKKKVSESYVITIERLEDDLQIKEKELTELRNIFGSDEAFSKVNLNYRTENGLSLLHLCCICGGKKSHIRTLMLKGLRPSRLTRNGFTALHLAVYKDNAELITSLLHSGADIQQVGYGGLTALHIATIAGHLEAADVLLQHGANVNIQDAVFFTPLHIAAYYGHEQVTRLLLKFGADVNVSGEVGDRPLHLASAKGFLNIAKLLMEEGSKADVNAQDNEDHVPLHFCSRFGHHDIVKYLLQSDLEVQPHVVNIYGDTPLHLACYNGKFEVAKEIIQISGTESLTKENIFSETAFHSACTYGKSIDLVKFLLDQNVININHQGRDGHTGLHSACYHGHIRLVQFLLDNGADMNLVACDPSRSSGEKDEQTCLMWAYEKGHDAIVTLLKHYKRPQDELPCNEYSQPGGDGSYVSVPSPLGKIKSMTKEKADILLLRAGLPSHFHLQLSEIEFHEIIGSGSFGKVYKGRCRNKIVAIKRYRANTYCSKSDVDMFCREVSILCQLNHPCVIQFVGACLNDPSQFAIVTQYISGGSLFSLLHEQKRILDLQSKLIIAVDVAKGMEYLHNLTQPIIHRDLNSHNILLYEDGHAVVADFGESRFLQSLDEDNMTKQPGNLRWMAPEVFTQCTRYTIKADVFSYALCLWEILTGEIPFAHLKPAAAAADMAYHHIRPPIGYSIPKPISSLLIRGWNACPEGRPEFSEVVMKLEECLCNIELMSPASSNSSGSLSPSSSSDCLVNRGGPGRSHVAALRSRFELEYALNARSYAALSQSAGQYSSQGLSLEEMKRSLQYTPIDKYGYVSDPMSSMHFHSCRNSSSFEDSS
The experiment in a line: Competitive binding affinity to […] (unknown origin) at 10 uM in presence of ATP relative to control.

Chain of Serine/threonine-protein kinase MRCK gamma (Homo sapiens) (Q6DT37 whole entry): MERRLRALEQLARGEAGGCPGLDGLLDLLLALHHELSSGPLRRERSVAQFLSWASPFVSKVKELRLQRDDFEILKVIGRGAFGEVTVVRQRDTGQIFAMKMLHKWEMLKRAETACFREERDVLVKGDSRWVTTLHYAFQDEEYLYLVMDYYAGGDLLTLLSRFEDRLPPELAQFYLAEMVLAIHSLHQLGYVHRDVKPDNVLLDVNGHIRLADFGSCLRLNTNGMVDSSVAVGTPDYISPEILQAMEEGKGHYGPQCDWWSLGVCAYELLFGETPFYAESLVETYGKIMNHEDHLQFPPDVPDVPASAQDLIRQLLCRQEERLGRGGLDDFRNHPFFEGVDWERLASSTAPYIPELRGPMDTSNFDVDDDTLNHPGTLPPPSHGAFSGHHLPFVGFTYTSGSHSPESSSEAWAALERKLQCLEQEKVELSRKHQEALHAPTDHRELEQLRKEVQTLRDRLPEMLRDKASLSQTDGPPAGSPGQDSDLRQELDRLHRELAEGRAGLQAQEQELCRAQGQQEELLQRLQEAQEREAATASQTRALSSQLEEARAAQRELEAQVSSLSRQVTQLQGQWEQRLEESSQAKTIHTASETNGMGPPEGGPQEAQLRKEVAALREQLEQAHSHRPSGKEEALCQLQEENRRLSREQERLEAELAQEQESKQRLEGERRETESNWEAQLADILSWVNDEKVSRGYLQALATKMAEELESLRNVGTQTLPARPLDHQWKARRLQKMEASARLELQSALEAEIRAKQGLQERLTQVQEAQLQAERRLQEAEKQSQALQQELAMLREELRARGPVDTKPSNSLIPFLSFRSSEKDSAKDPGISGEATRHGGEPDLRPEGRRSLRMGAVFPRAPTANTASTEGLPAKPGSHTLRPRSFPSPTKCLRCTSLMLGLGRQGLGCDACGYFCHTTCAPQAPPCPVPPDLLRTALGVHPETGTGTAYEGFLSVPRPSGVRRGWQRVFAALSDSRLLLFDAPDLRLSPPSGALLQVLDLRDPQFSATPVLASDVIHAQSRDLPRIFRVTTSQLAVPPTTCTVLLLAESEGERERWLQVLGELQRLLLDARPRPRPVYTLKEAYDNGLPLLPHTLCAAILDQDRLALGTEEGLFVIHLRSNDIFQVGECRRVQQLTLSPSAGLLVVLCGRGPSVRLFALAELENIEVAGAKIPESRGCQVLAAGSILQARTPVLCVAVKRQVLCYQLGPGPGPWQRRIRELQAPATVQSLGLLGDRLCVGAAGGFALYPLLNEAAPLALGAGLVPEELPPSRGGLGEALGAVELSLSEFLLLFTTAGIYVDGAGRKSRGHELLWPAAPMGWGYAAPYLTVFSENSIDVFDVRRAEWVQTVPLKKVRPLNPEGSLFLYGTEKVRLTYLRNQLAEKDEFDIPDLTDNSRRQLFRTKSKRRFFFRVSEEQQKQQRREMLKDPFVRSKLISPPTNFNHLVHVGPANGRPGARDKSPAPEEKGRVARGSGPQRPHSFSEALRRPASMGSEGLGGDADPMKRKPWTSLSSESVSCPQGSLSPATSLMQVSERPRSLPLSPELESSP
Chain of Bone morphogenetic protein receptor type-1A (Homo sapiens) (P36894 whole entry): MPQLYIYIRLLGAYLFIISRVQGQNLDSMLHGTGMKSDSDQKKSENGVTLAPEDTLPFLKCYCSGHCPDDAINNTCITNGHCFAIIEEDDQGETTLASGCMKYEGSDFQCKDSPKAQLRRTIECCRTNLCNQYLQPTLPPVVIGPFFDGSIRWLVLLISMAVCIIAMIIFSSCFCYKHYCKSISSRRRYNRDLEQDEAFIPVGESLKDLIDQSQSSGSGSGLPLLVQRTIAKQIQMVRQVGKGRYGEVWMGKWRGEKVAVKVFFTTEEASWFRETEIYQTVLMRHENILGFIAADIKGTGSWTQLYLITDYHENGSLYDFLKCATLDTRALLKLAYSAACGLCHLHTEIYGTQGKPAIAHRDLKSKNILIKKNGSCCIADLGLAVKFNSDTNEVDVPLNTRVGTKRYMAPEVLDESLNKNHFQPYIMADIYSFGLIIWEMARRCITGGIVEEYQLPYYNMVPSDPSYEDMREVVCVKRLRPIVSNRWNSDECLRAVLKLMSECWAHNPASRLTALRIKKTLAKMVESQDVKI
Chain of LIM domain kinase 2 (P53671 whole entry, looked up, the tested form may be a part): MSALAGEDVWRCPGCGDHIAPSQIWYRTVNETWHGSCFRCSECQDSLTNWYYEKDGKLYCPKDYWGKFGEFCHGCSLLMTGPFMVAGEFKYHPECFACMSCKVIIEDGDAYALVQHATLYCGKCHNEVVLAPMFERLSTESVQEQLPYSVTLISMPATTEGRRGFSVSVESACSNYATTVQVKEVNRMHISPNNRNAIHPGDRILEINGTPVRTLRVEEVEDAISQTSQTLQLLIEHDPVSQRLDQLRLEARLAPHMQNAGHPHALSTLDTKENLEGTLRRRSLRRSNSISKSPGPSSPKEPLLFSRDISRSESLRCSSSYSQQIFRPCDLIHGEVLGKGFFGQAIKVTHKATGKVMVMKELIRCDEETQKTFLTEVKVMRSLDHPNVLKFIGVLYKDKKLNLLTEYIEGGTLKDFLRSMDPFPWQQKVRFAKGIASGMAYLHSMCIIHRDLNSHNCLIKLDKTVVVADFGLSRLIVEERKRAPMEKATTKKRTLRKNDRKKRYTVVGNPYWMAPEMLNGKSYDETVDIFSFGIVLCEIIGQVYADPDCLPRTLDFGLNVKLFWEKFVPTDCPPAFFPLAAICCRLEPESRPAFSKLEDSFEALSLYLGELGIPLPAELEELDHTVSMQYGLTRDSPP

As to `O[C@H]1CC[C@H](Nc2nccc(-n3ccc4ccccc43)n2)CC1`, the inhibition in experiment [1] was 90%; in experiment [2], 81%; in experiment [3] it was under 50%; in experiment [4] it was under 50%; in experiment [5], under 50%; in experiment [6], under 50%.
As for `O[C@H]1CC[C@H](Nc2nccc(-n3nnc4ccccc43)n2)CC1`, the inhibition in experiment [1] is 96%; in experiment [2] it was 78%; in experiment [3], under 50%; in experiment [4] it was under 50%; in experiment [5], under 50%; in experiment [6] it was under 50%.
With `CS(=O)(=O)CCCOc1cccc2c1ccn2-c1ccnc(N[C@H]2CC[C@H](C(=O)N3CCC(O)CC3)CC2)n1`, the inhibition in experiment [1] and in experiment [2] was over 85% each time.
As for `O[C@H]1CC[C@H](Nc2nccc(-n3ncc4ccccc43)n2)CC1`, the inhibition in experiment [1] is 90%; in experiment [2], 76%; in experiment [3], under 50%; in experiment [4], under 50%; in experiment [5], under 50%; in experiment [6], under 50%.
`O[C@H]1CC[C@H](Nc2nccc(-c3n[nH]c4ccccc34)n2)CC1`: the inhibition in experiment [2] was 100%; in experiment [4] it was under 50%; in experiment [5] it was under 50%; in experiment [6] it was under 50%.

A word on the inhibition: it is the share of the control response that was lost under treatment.
